Laboratory results published in ChEMBL document CHEMBL5154824, “Design and synthesis of multifunctional microtubule targeting agents endowed with dual pro-apoptotic and anti-autophagic efficacy” (Eur J Med Chem, 2022).
pEC50, pIC50: −log10 of the molar value. Calls of active or inactive are those of the source. The calls are words filed in the database; no cut-off is given here.

Tests used:
[1] = test system: SCC-4; assay: Induction of apoptosis in human SCC-4 cells assessed as increase in apoptotic cells at 0.5 uM after 48 hrs by Annexin V-FITC/PI staining based flow cytometry method; assay type: functional, cell-based
Procedure, shortened: (§1)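 SCC4 cells were treated at 0.5 or 2 μM for 48 h, then stained with Annexin V/PI and analysed by flow cytometry. Data are mean ± SEM of three independent experiments, with an unpaired one-tailed t-test versus vehicle.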

[2] = test system: SCC-4; assay: Induction of apoptosis in human SCC-4 cells assessed as increase in apoptotic cells at 2 uM after 48 hrs by Annexin V-FITC/PI staining based flow cytometry method; assay type: functional, cell-based; procedure, shortened: as §1
[3] = test system: SCC-4; assay: Induction of autophagy in human SCC-4 cells assessed as increase in LC3-II to LC3-I ratio at 10 uM in absence of EBSS measured after 3 hrs by Western blot analysis; assay type: functional, cell-based
Procedure, shortened: (§2)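 SCC4 cells were pre-incubated with or without EBSS for 30 min, then given 10 μM compound, with 10 μM chloroquine as reference, for 3 h. LC3-I/II was assessed by Western blot with GAPDH loading control. The LC3-II/LC3-I ratio came from densitometry, as mean ± SEM of four experiments, with an unpaired one-tailed t-test.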

[4] = test system: SCC-4; assay: Cytotoxicity against human SCC-4 cells assessed as reduction in cell viability measured after 48 hrs by alamar blue viability assay; assay type: functional, cell-based; conditions: SCC-4, 48 h
Procedure, shortened: (§3)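 Oral squamous carcinoma cells were exposed for 48 h to at least 8 increasing concentrations. Viability was read by AlamarBlue. IC50 is the concentration that halves viability, taken as the mean ± SD of at least three independent experiments.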

[5] = test system: SCC-4; assay: Induction of autophagy in human SCC-4 cells assessed as increase in LC3-II to LC3-I ratio at 10 uM incubated for 30 mins in presence of EBSS followed by compound addition and measured after 3 hrs by Western blot analysis; assay type: functional, cell-based; procedure, shortened: as §2
[6] = Induction of Pro-apoptosis in human HL-60 cells assessed as increase in apoptotic cells at 10 uM after 48 hrs by Annexin-V/PI-staining based flow cytometry; assay type: functional
[7] = Induction of Pro-apoptosis in human HL-60 cells assessed as increase in apoptotic cells at 50 uM after 48 hrs by TMRM dye based flow cytometric analysis; assay type: functional
[8] = Induction of Pro-apoptosis in human HL-60 cells assessed as increase in apoptotic cells at 20 uM after 48 hrs by TMRM dye based flow cytometric analysis; assay type: functional
[9] = biological target: Tubulin (Homo sapiens) (UniProt P68371+Q9H4B7+P0DPH7+P68366+Q13509+Q71U36+P04350+Q3ZCM7+P07437+P68363+Q9BQE3+Q6PEY2+Q13885+Q9BVA1+Q9BUF5); assay: Binding affinity to microtubule polymerization (unknown origin) assessed as formation of microtubule at 27.5 uM measured for 2 hrs by plate reader method; assay type: protein-complex assay
Procedure, shortened: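 25 μM tubulin in GAB buffer with compound at 27.5 μM or DMSO vehicle; podophyllotoxin 27.5 μM as destabiliser control. Polymerisation started by raising temperature from 4 to 37 °C at time 0; microtubule formation followed as absorbance increase over time.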

[10] = test system: A2780; assay: Cytotoxicity against human A2780 cells assessed as inhibition of cell growth measured after 48 hrs by MTT assay; assay type: functional, cell-based; conditions: A2780, 48 h
Procedure, shortened: (§4)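 MTT assay. Cells were exposed for 48 h to increasing concentrations of compound. Ovarian A2780 was paired with its P-gp-overexpressing A2780AD counterpart, and HeLa with HeLa β3, which overexpresses the tubulin β3 isotype. IC50 is the mean ± SD of three independent experiments.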

[11] = Ratio of IC50 for cytotoxicity against human HeLa cells overexpressing tubulin beta3 assessed as inhibition of cell growth measured after 48 hrs to IC50 for cytotoxicity against human HeLa cells assessed as inhibition of cell growth measured after 48 hrs; assay type: functional
Procedure, shortened: (§5)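 MTT assay: cells exposed to increasing compound concentrations for 48 h. Lines were A2780 and its P-gp-overexpressing A2780AD counterpart, and HeLa and HeLa β3 (tubulin β3-overexpressing). IC50 is the mean ± SD of three independent experiments. R/S is the IC50 in the resistant line divided by that in the parental line.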

[12] = test system: HeLa; assay: Cytotoxicity against human HeLa cells overexpressing tubulin beta3 assessed as inhibition of cell growth measured after 48 hrs by MTT assay; assay type: functional, cell-based; procedure, shortened: as §4
[13] = Ratio of IC50 for cytotoxicity against human […] assessed as inhibition of cell growth measured after 48 hrs to IC50 for cytotoxicity against human A2780 cells assessed as inhibition of cell growth measured after 48 hrs; assay type: functional; procedure, shortened: as §5
[14] = test system: HeLa; assay: Cytotoxicity against human HeLa cells assessed as inhibition of cell growth measured after 48 hrs by MTT assay; assay type: functional, cell-based; procedure, shortened: as §4
[15] = test system: A549; assay: Cytotoxicity against human A549 cells assessed as inhibition of cell growth measured after 48 hrs by MTT assay; assay type: functional, cell-based; conditions: A549, 48 h
[16] = test system: A2780; assay: Cytotoxicity against human A2780AD cells assessed as inhibition of cell growth measured after 48 hrs by MTT assay; assay type: functional, cell-based; conditions: A2780, 48 h; procedure, shortened: as §4
[17] = test system: Ca9-22; assay: Cytotoxicity against human Ca9-22 cells assessed as reduction in cell viability measured after 48 hrs by alamar blue viability assay; assay type: functional, cell-based; conditions: Ca9-22, 48 h; procedure, shortened: as §3
[18] = test system: HL-60; assay: Induction of autophagy in human HL-60 cells assessed as increase in p62 protein level at 10 uM […] by Immunoblotting analysis; assay type: functional, cell-based
[19] = test system: HL-60; assay: Induction of autophagy in human HL-60 cells assessed as increase in LC3-II protein level at 10 uM measured up to 1 hr by Immunoblotting analysis; assay type: functional, cell-based
[20] = Cytotoxicity against human TR146 cells assessed as reduction in cell viability measured after 48 hrs by alamar blue viability assay; assay type: functional, cell-based; conditions: TR146, 48 h; procedure, shortened: as §3
[21] = Cytotoxicity against human Primary oral epithelial cells assessed as inhibition of cell growth measured after 24 hrs by neutral red uptake assay; assay type: toxicity, cell-based
Procedure, shortened: (§6)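 Neutral red uptake viability test. NIH3T3 fibroblasts or primary human oral epithelial cells were exposed to compound at 0.1 to 120 μM. EC50 was derived, with SD below 5%.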

[22] = test system: KYSE-520 cell line; assay: Induction of apoptosis in human KYSE520 cells assessed as increase in apoptotic cells at 3 to 10 uM after 72 hrs by Annexin V-FITC/PI staining based flow cytometry method; assay type: functional, cell-based; conditions: dose 3-10 µM
Procedure, shortened: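 KYSE-520 cells were treated at 3 and 10 μM for 72 h, then analysed by flow cytometry after Annexin V/PI dual staining.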

[23] = test system: KYSE-520 cell line; assay: Cytotoxicity against human KYSE520 cells assessed as inhibition of cell growth measured after 72 hrs by alamar blue viability assay; assay type: functional, cell-based; conditions: KYSE-520, 72 h
Procedure, shortened: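 KYSE-520 oesophageal cells were exposed to at least 8 increasing concentrations for 48 h or 72 h. Viability was read out to give IC50, as the mean ± SD of at least three independent experiments.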

[24] = biological target: Nuclear factor NF-kappa-B complex (Homo sapiens) (UniProt Q00653+P19838+Q04206); assay: Inhibition of NF-kappaB phosphorylation in human HL-60 cells at 10 uM measured after 2 hrs by Immunoblotting analysis; assay type: cell-based
Sequence of Nuclear factor NF-kappa-B complex (Homo sapiens) (P19838 whole entry, looked up): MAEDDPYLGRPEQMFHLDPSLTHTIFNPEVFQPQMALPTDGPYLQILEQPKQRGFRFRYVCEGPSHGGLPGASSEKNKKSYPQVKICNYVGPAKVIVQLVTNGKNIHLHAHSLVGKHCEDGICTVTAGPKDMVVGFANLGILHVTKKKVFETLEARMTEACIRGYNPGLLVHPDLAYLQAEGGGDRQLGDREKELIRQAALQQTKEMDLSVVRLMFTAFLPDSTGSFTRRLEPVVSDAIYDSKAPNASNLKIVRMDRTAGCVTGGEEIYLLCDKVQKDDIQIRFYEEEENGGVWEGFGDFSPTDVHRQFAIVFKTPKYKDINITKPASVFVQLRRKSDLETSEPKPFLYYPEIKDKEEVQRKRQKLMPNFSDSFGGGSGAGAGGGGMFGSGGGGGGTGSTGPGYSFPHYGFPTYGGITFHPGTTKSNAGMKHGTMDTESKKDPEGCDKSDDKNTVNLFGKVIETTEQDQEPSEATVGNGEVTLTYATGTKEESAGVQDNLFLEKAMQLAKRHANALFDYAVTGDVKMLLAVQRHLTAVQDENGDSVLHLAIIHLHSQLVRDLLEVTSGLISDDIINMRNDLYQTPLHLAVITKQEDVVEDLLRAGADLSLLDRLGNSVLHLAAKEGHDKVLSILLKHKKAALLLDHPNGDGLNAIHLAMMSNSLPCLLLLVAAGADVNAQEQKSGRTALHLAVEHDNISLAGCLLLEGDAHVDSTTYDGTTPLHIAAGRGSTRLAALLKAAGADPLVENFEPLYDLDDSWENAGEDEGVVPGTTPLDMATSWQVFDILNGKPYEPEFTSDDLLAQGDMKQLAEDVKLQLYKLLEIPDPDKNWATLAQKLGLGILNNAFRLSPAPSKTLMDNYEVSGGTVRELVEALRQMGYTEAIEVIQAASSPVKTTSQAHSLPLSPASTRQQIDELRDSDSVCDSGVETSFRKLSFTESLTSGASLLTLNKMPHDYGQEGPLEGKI
Sequence of Nuclear factor NF-kappa-B complex (Homo sapiens) (Q00653 whole entry, looked up): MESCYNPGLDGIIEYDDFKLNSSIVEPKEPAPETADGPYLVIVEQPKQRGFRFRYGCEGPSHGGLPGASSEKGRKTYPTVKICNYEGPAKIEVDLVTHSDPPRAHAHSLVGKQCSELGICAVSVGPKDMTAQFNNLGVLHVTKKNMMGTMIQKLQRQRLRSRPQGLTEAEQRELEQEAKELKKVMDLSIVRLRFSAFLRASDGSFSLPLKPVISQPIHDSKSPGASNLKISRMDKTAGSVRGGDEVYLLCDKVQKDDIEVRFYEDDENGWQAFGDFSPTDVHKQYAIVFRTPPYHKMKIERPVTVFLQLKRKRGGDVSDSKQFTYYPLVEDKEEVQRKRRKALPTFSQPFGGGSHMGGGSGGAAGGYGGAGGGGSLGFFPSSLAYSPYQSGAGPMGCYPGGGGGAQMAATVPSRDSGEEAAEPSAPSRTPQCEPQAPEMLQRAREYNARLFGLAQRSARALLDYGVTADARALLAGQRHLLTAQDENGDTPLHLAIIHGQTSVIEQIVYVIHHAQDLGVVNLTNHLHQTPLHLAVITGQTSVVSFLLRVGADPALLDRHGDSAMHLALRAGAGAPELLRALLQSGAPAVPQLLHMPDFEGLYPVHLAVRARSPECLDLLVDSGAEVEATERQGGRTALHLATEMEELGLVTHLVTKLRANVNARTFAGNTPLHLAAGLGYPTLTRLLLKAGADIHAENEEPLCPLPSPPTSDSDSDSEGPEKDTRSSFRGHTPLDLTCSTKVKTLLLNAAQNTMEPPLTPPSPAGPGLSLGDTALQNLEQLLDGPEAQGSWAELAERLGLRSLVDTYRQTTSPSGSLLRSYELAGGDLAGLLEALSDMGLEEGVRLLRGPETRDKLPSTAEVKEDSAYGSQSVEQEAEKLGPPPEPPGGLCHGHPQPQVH
Sequence of Nuclear factor NF-kappa-B complex (Homo sapiens) (Q04206 whole entry, looked up): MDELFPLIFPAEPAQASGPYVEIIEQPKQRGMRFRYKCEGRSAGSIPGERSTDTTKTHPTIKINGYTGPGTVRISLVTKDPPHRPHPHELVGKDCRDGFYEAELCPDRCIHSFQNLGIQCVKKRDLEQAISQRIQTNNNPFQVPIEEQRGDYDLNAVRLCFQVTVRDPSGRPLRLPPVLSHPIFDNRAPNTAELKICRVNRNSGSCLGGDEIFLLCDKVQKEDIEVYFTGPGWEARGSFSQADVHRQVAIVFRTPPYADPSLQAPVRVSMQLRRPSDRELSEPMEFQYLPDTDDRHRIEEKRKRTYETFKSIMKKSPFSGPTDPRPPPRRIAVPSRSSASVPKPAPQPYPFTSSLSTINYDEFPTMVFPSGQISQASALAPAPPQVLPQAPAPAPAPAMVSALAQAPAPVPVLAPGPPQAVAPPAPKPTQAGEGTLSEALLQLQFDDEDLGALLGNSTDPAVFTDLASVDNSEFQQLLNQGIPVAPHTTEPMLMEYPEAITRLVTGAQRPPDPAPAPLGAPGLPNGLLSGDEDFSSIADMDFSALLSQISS
Procedure, shortened: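 HL-60 cells were treated at 10 μM or with DMSO vehicle for 2 h. Phospho-NF-κB and phospho-Erk1/2 were immunoblotted and quantified by densitometry relative to β-tubulin. Data are mean ± SD (n = 2), analysed by one-way ANOVA.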

[25] = test system: HL-60; assay: Induction of autophagy in human HL-60 cells assessed as increase in LC3-II protein level at 10 uM in presence of chloroquine […] by Immunoblotting analysis; assay type: functional, cell-based
[26] = test system: Emu-TCL1; assay: Induction of apoptosis in mouse Emu-TCL1 cells model of CLL assessed as mitochondrial membrane depolarization at 10 uM after 48 hrs by TMRM dye based flow cytometric analysis; assay type: functional, cell-based
Procedure, shortened: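 Splenocytes from Eμ-TCL1 leukaemic mice were treated with 10 μM or DMSO vehicle for 48 h, then TMRM-loaded. Flow cytometry gave the percentage of TMRM-low cells as mean ± SD (n = 3).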

[27] = test system: NIH3T3; assay: Cytotoxicity against mouse NIH3T3 cells assessed as inhibition of cell growth measured after 24 hrs by neutral red uptake assay; assay type: functional, cell-based; conditions: NIH3T3, 24 h; procedure, shortened: as §6
[28] = test system: OE33; assay: Cytotoxicity against human OE33 cells assessed as inhibition of cell growth measured after 72 hrs by MTT assay; assay type: functional, cell-based; conditions: OE33, 72 h
Procedure, shortened: (§7)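 Oesophageal adenocarcinoma lines were exposed to at least 8 increasing concentrations for 72 h. Viability was measured by MTT. IC50 is the mean ± SD of at least three independent experiments.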

[29] = Induction of Pro-apoptosis in human HL-60 cells assessed as increase in apoptotic cells at 10 uM after 24 hrs by TMRM dye based flow cytometric analysis; assay type: functional
[30] = Induction of Pro-apoptosis in human HL-60 cells assessed as increase in apoptotic cells at 25 uM after 24 hrs by TMRM dye based flow cytometric analysis; assay type: functional
[31] = test system: OE19; assay: Cytotoxicity against human OE19 cells assessed as inhibition of cell growth measured after 72 hrs by MTT assay; assay type: functional, cell-based; conditions: OE19, 72 h; procedure, shortened: as §7
[32] = Cytotoxicity against human SKGT4 cells assessed as inhibition of cell growth measured after 72 hrs by MTT assay; assay type: functional, cell-based; conditions: SKGT4, 72 h; procedure, shortened: as §7

CC(=O)OC1=C(c2cccc3cccnc23)Oc2cc3ccccc3cc2-n2cccc21
Activity [1]: Active | Activity [2]: Active | Activity [3]: Active | pIC50 [4]: 6.89 | Activity [5]: Active | Activity [6]: >=70%

CC(=O)OC1=C(c2cccc3ccccc23)Oc2ccc(N3CCN(C(C)=O)CC3)cc2-n2cccc21
Activity [7]: >=70% | Activity [8]: <30%

COc1cc([C@@H]2c3cc4c(cc3[C@H](O)[C@H]3COC(=O)[C@H]23)OCO4)cc(OC)c1OC [PODOFILOX]
Activity [9]: Active | pIC50 [10]: 7.82 | Ratio IC50 [11]: 0.82 | pIC50 [12]: 7.85 | Ratio IC50 [13]: 1.33 | pIC50 [14]: 7.77 | pIC50 [15]: 7.92 | pIC50 [16]: 7.70

CN(C)C(=O)OC1=C(c2cccc3ccccc23)Oc2ccccc2-n2cccc21
pIC50 [17]: 6.77 | pIC50 [4]: 6.80 | Activity [6]: >=70%

CCN(CC)CCCC(C)Nc1ccnc2cc(Cl)ccc12 (stereo not drawn)
Activity [3]: Active | Activity [5]: Active

CCN(CC)CCCC(C)NC(=O)OC1=C(c2cccc3ncccc23)Oc2cc3ccccc3cc2-n2cccc21 (racemic)
pIC50 [17]: 5.70 | Activity [1]: Active | Activity [2]: Active | Activity [18]: Active | Activity [19]: Active | pIC50 [20]: 5.82 | Activity [9]: Active | pIC50 [10]: 5.99 | EC50 at 24 h [21]: 45000 nM | Ratio IC50 [11]: 0.72 | Activity [22]: Active | pIC50 [12]: 6.18 | Activity [3]: Active | pIC50 [23]: 4.38 | inhibition [24]: Active | Ratio IC50 [13]: 1.18 | pIC50 [4]: 6.04 | Activity [5]: Active | pIC50 [14]: 6.04 | Activity [6]: >=70% | Activity [25]: Active | pIC50 [15]: 5.86 | pIC50 [16]: 5.92 | Activity [26]: Active | pEC50 [27]: 5.22 | pIC50 [28]: 5.86

CC(=O)OC1=C(c2cccc3ccccc23)Oc2cc3ccccc3cc2-n2cccc21
Activity [18]: Active | Activity [19]: Active | Activity [29]: >=50% | inhibition [24]: Active | Activity [6]: >=70% | Activity [25]: Active | Activity [26]: Active

CC(C)(C)OC(=O)N1CCC(C(=O)OC2=C(c3cccc4ncccc34)Oc3cc4ccccc4cc3-n3cccc32)CC1
Activity [6]: >=30% | Activity [26]: Active | pEC50 [27]: 5.22

O=C(OC1=C(c2cccc3ncccc23)Oc2cc3ccccc3cc2-n2cccc21)c1cccnc1
Activity [18]: Active | Activity [19]: Active | Activity [6]: >=70% | Activity [25]: Active | Activity [26]: Active | pEC50 [27]: 5.22

CC(=O)OC1=C(c2cccc3ccccc23)Oc2ccc(C)cc2-n2cccc21
Activity [29]: <30% | Activity [30]: >=50% | pEC50 [27]: 6.52

CC(=O)OC1=C(c2cccc3ccccc23)Oc2ccc(N3CCN(C)CC3)cc2-n2cccc21
Activity [6]: <30% | Activity [26]: Active | pEC50 [27]: 4.35

CC(=O)OC1=C(c2cccc3ccccc23)Oc2cc3c(cc2-n2cccc21)OCCO3
Activity [29]: >=50% | Activity [30]: >=50% | pEC50 [27]: 7.00

CC(=O)OC1=C(c2cccc3ncccc23)Oc2cc3ccccc3cc2-n2cccc21
pIC50 [31]: 6.14 | Activity [18]: Active | Activity [19]: Active | Activity [22]: Active | Activity [3]: Active | pIC50 [23]: 3.86 | pIC50 [32]: 6.29 | inhibition [24]: Active | Activity [5]: Active | Activity [6]: >=70% | Activity [25]: Active | Activity [26]: Active | pIC50 [28]: 6.49

CC(=O)OC1=C(c2cccc3ccccc23)Oc2cc3c(cc2-n2cccc21)OCO3
Activity [29]: >=50% | Activity [30]: >=50% | pEC50 [27]: 6.82

CCN(CC)C(=O)OC1=C(c2cccc3ccccc23)Oc2ccc(N3CCN(C)CC3)cc2-n2cccc21
Activity [6]: <30% | Activity [26]: Active | pEC50 [27]: 5.30

CN(C)C(=O)OC1=C(c2cccc3ccccc23)Oc2ccc(Cl)cc2-n2cccc21
Activity [29]: >=50% | Activity [30]: >=50%
